The values that follow come from publication PMC3793218 (Scientific Reports, 2013).

SMILES strings stand for the structures. A value given as a limit tells only on which side of the number the result lay.

For data set [1], the target named is T1, human UGT1A1 (Homo sapiens, UniProt P22309).
T1 sequence (P22309 26-533): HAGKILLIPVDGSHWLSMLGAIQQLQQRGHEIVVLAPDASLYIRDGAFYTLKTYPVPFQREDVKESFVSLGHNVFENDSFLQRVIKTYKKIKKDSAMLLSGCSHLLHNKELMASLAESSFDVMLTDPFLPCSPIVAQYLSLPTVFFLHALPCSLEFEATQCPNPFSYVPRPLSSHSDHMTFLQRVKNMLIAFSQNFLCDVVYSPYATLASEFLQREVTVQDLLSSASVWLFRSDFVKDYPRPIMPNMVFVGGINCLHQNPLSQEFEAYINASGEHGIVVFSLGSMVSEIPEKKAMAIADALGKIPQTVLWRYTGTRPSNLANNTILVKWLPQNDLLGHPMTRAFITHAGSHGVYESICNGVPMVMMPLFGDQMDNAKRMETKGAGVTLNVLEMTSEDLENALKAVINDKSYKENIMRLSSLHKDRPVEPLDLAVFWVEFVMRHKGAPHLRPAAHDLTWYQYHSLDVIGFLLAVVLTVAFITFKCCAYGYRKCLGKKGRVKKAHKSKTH
As to the kind of experiment: Inhibition of estradiol 3-O-glucuronidation in the UGT1A1 recombinant system. It counts as biochemical. As to conditions: for Inhibitory pattern against estradiol 3-O-glucuronidation: Recombinant UGT1A1, Dixon plot; for Inhibition of UGT1A1 activity: UGT1A1 recombinant system, 50 μM fatty acid. Summed up:
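Recombinant UGT1A1 Supersomes (0.25 mg/ml) were used in 50 mM Tris-HCl pH 7.4, 10 mM MgCl2, 25 μg/ml alamethicin and 2 mM UDPGA, with test fatty acid at 1–50 μM, 3-min preincubation, and 30 min at 37°C. For IC50, estradiol was 10 μM, runs were duplicate, and values came from linear regression. For Ki, estradiol was 5, 10 or 20 μM with Dixon plot. Product measured by HPLC-fluorescence against authentic standard.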

Data set [2] addresses T2, UGT1A1 activity in human liver microsomes (Homo sapiens, UniProt P22309).
T2 sequence (P22309 26-533): T1 sequence (P22309 26-533)
As to the kind of experiment: Inhibition of estradiol 3-O-glucuronidation in human liver microsomes. Conditions: for Inhibitory pattern against estradiol 3-O-glucuronidation: Human liver microsomes, Dixon plot. The class given is biochemical. Summed up:
(§1)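 Microsomes from human liver or small intestine (0.25 mg/ml) were incubated with 50 mM Tris-HCl pH 7.4, 10 mM MgCl2, 25 μg/ml alamethicin, 2 mM UDPGA, estradiol at 5, 10 or 20 μM, and test fatty acid at 1–50 μM. After 3-min preincubation at 37°C, UDPGA was added to start; 30 min at 37°C; cold methanol stop. Glucuronide measured by HPLC-fluorescence (ex 280/em 310 nm); Dixon plot gave inhibition type and Ki.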
Background: Liver microsomes are vesicles of endoplasmic reticulum, rich in cytochrome P450 enzymes.

The next data set concerns UGT1A1. Put plainly: Inhibition of estradiol 3-O-glucuronidation in human small intestine microsomes. The class given is biochemical. As to conditions: human, human small intestine microsomes; for activity at 30 min, 50 μM: pH 7.4, probe estradiol (10 μM; estradiol 3-O-glucuronide formation). Summed up:
as §1

The target in data set [3] is T1, human UGT1A1. Conditions: read-out: Km value of bilirubin glucuronidation; cited from earlier work.
Data set [4] deals with UGT1A1 activity in human small intestine microsomes. Put plainly: Inhibition of estradiol 3-O-glucuronidation in human small intestine microsomes. The class given is biochemical. As to conditions: Human small intestine microsomes; Dixon plot. An outline of the steps:
as §1

In another data set the test system is hUGT1 mice. The class given is in vivo. Conditions: neonatal hUGT1 mice; oral 10 mg/kg at 12 days after birth; 48 hours after treatment; control increase 2.3 ± 3.2 mg/dL.
Data set [5] relates to bilirubin clearance by UGT1A1. Put plainly: Estimated ratio of intrinsic clearance. Conditions: Equation 4; DHA concentration in human breast milk around 60 μM.

As a reminder, the IC50 is the point on the concentration scale where inhibition reaches its midpoint. Take `CCCCCCCCCCCCCCCCCC(=O)O` [stearic acid]: at human UGT1A1 [1], the IC50 is over 50 µM.

What is called Ki is a measure of affinity in units of concentration, obtained from inhibition or displacement. Consider `CCCCCCCC/C=C\CCCCCCCC(=O)O` [Oleic acid], for which, on human UGT1A1 [1], the half-inhibitory concentration (IC50) was 31.6 µM, the inhibitory constant (Ki) stood at 23.4 µM and the “Inhibitory pattern against estradiol 3-O-glucuronidation” value (shortened to “Inhibitory pattern”) is listed as “non-competitively”. Also, in data set [2], the affinity corresponds to a Ki of 29.3 µM and the “Inhibitory pattern” value is “non-competitively”. The activity at 30 min, 50 μM in the data set on UGT1A1 is over 80%.

As for `CCCCCCCCCCCC(=O)O` [lauric acid], the “Inhibition of UGT1A1 activity” value at human UGT1A1 [1] is “not inhibited at all”.

Broadly, the Km is the concentration of substrate that gives half-maximal velocity. Regarding `C=CC1=C(C)/C(=C/c2[nH]c(Cc3[nH]c(/C=C4\NC(=O)C(C)=C4C=C)c(C)c3CCC(=O)O)c(CCC(=O)O)c2C)NC1=O` [bilirubin], the Michaelis-Menten constant (Km) on human UGT1A1 [3] was about 2 µM.

Regarding `CCCCCC/C=C\CCCCCCCC(=O)O` [Palmitoleic acid], the IC50 on human UGT1A1 [1] came out at 37.1 µM.

For `CCCCCCCCCCCCCCCC(=O)O` [palmitic acid], at human UGT1A1 [1], the IC50 is over 50 µM and the “Inhibition of UGT1A1 activity” value is reported as “not inhibited at all”.

On to `CCCCCCCCCCCCCCCCCCCCCC(=O)O` [behenic acid], for which, at human UGT1A1 [1], the IC50 was over 50 µM and the “Inhibition of UGT1A1 activity” value is reported as “not inhibited at all”.

`CCCCCCCCCCCCCCCCCCCC(=O)O` [arachidic acid]: at human UGT1A1 [1], the 50% inhibitory concentration (IC50) was over 50 µM and the “Inhibition of UGT1A1 activity” value is reported as “not inhibited at all”.

As for `CCCCC/C=C\C/C=C\C/C=C\C/C=C\CCCC(=O)O` [Arachidonic acid], the IC50 on human UGT1A1 [1] is 22.7 µM.

Take `CCCCCCCCCCCCCC(=O)O` [myristic acid]: on human UGT1A1 [1], the half-inhibitory concentration (IC50) was over 50 µM and the “Inhibition of UGT1A1 activity” value is “not inhibited at all”.

`CCCCCCCCCCCCCCCCCCCCCCCC(=O)O` [lignoceric acid]: at human UGT1A1 [1], the “Inhibition of UGT1A1 activity” value was “not inhibited at all”.

Take `CCCCC/C=C\C/C=C\CCCCCCCC(=O)O` [Linoleic acid]: on human UGT1A1 [1], the concentration for half-maximal inhibition (IC50) was determined as 33.1 µM, the Ki turned out to be 22.1 µM and the “Inhibitory pattern” value was “non-competitively”. Besides, in data set [2], the Ki was 24 µM and the “Inhibitory pattern” value is “non-competitively”. In the data set on UGT1A1, this molecule displayed an activity at 30 min, 50 μM of over 80%.

For `CC/C=C\C/C=C\C/C=C\C/C=C\C/C=C\CCCC(=O)O` [EPA, eicosapentaenoic acid], on human UGT1A1 [1], the IC50 was 19.9 µM.

As to `CCCCCCCCCC(=O)O` [decanoic acid], the IC50 at human UGT1A1 [1] is over 50 µM.

Consider `CC/C=C\C/C=C\C/C=C\C/C=C\C/C=C\C/C=C\CCC(=O)O` [DHA, docosahexaenoic acid], for which, at human UGT1A1 [1], the IC50 was 11.6 µM, the Ki came out at 1.8 µM and the “Inhibitory pattern” value is listed as “non-competitive”. Moreover, in data set [2], affinity was put at a Ki of 4.3 µM and the “Inhibitory pattern” value was “non-competitive”. The “Inhibitory pattern” value in data set [4] was “non-competitive”. This molecule also registered a Ki at 30 min in the data set with UGT1A1 (pH 7.4) of 5.2 µM. In the data set with hUGT1 mice, the “Increase of serum bilirubin levels from 12 days to 14 days after birth” value stood at 6.6 mg/dL. In addition, the “R value (ratio of intrinsic clearance in presence and absence of inhibitor)” value in data set [5] was 0.08.
